From PubChem
esBAF inh: blocks esBAF chromatin remodeling in mouse ES cells | Bmi1-luciferase knock-in reporter, 24 h; 100% = twice the neutral-well signal | reporter increase, % at 12.5 µM | 350,000 tested, 2% active; in the data active means activation above about 40%; inconclusive means no clear call, values can overlap the other calls;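 further: 0% = median of the plate's neutral control wells and 100% = double that signal; a rise in the Bmi1 reporter signal indicates esBAF inhibition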
MITF TRPM1 HTS: MITF TRPM1 promoter activation in melanoma cells; 300,000 tested, 0.75% active; activation, % at 12.5 µM; AID 588334; SK-MEL-5 TRPM1-promoter luciferase, 24 h; % of positive control, neutral wells = 0;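 active means mean activation of at least 80% with every replicate also reaching 80%; inconclusive means mean reaches 80% but some replicate falls short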;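 further: 0% = neutral control wells and 100% = parthenolide positive control wells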
Vif imaging: inhibitors of HIV Vif; HEK293T cells, Vif self-association by quenched fluorescence, imaging, 24 h; inhibition, % at 7.49 µM; 340,000 tested, 0.35% active; in the data active means inhibition above about 50%, passing the limit was not always enough; inconclusive means no clear call, values can overlap the other calls; inactive means below about 31%
Wnt act: activators of Wnt/beta-catenin signaling | Wnt/beta-catenin reporter cell assay, activator, plate reader | activation, % at 9.35 µM | 300,000 tested, 1.2% active; in the data active means activation above about 30%, passing the limit was not always enough; inconclusive means no clear call, values can overlap the other calls;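 further: 0% = neutral control wells and 100% = positive control wells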
XiGFP reactiv: activators of X-chromosome reactivation in mouse fibroblasts; XiGFP mouse fibroblasts, % GFP-positive cells imaging, 3 d; cells co-treated with 5-aza-dC sensitizer; scaled so ellipticine positive control = 100%; activation, % at 7.58 µM; 360,000 tested, 0.055% active; AID 743238;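 active means mean normalized replicate activation at least 10% and every replicate at or above 10%; inconclusive means only one of the two criteria met; inactive means mean below 10% and not all replicates reach 10%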;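 further: 0% = median of on-plate neutral control wells and 100% = ellipticine 6 µM median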
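System: 68-5-11 XiGFP fibroblast line | Buffer or medium: DMEM containing 5-aza-dC | Compound: Single point | Times: Compounds 3 days, fix/stain 15 min at room temperature | Benchmarks: Positive control ellipticine, 6 µM final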
* hit, by the source's call; ? = inconclusive; . = not tested or not shown; + = active, no number. An excerpt weighted towards active compounds, which were near 2.6% of everything screened.

SMILES | esBAF inh | MITF TRPM1 HTS | Vif imaging | Wnt act | XiGFP reactiv
C[C@H](CO)N1C[C@H](C)[C@H](CN(C)C(=O)Nc2ccccc2)Oc2ncc(/C=C/c3ccccc3)cc2C1=O | 12 | . | . | . | -1
CCOc1cc(C2NN=C(c3ccc(C)cc3)S2)ccc1O (centres undefined) | . | 68 | 7 | 63* | 0
Cc1cccc(OCCn2c(=O)n(C)c3ccccc32)c1 | 78* | 67 | -12 | ? | 0
COc1cccc(-c2noc(CCC(=O)N3CCN(c4cc(C)ccc4C)CC3)n2)c1 | 2 | 0 | -6 | -1 | 0
C[C@@H]1CN([C@@H](C)CO)C(=O)c2cccc(NS(=O)(=O)c3cccs3)c2O[C@H]1CN(C)C(=O)Nc1ccc2c(c1)OCO2 | -3 | . | . | . | 0
CC(=O)Nc1ccccc1OCc1nnc(-c2ccc(Cl)cc2)o1 | 66* | 8 | -3 | 1 | 0
CC(C)C(=O)Nc1ccc2c(c1)C(=O)N(C)[C@@H]1CC[C@H](CC(=O)NCc3ccccc3F)O[C@@H]1CO2 | 4 | . | . | . | 0
Cc1cc(NC(=O)COc2ccc3ccccc3c2Br)no1 | ? | 68 | ? | 40* | 0
Cc1ccc(NC(=O)Nc2cccc(C)n2)cc1 | 4 | 76 | -9 | 40* | 0
CSc1nc2ccc(NC(=O)c3ccc(=O)[nH]c3)cc2s1 | 1 | -8 | 11 | -2 | 0
Cc1ccccc1-c1cnc2c(c1)C(=O)N([C@H](C)CO)C[C@@H](C)[C@@H](CN(C)C(=O)c1ccncc1)O2 | 0 | . | . | . | -1
O=C(COc1ncnc2cc(Cl)ccc12)c1ccccc1 | 71* | 31 | -2 | -1 | 0
CC(=O)Nc1ccc(NC(=O)CCN2C(=O)c3ccccc3C2=O)cc1 | -7 | . | -3 | -1 | 0
CO[C@@H]1CN(C)C(=O)c2ccc(NC(=O)c3cc(C)on3)cc2OC[C@@H](C)N(C)C[C@@H]1C | 4 | . | . | . | 0
O=c1[nH]c(=O)n([C@H]2C[C@H](O)[C@@H](CO)O2)cc1C(F)(F)F | -25 | -8 | -2 | 2 | 25*
O=C(O)c1ccc(C=NN2CCCCCC2)cc1 | 47* | 26 | 14 | 3 | 0
O=C(NCC1CCCO1)c1ccc(COc2ccccc2)cc1 (centres undefined) | 49* | 21 | -6 | 9 | 0
O=C(Nc1ccccc1Cl)c1ccccc1Cl | 14 | 32 | 3 | 0 | .
CCOc1cccc(C(=O)NC(=S)Nc2ccc3c(c2)OCCO3)c1 | ? | 103* | 6 | -1 | 0
O=C(CC(C(=O)O)c1c[nH]c2ccccc12)c1ccccc1 (centres undefined) | 27* | 1 | 0 | 4 | 0
Nc1ccc(CSc2ccc(Cl)cc2)c(Cl)c1 | 103* | 135* | 1 | 57* | 0
COc1ccccc1-c1nnc(SCc2ccccn2)n1C | 0 | -5 | 7 | . | .
CCCn1cnc2cc(NCc3ccc(Br)cc3)ccc21 | 52* | 46 | -2 | 2 | 0
O=C(Nc1ccc(F)cc1)N[C@@H]1CC[C@@H](CCNC(=O)c2ccccc2F)O[C@@H]1CO | . | . | . | . | 1
C=CCN1N=C(/C=C/c2ccc(C)cc2)CCC1=O | 56* | 53 | 15 | 6 | 0
SMILES | esBAF inh | MITF TRPM1 HTS | Vif imaging | Wnt act | XiGFP reactiv
CN1CCN(S(=O)(=O)c2ccc(NN)nc2)CC1 | -7 | -2 | 11 | 57* | 0
COc1ccc(-c2csc(C(O)c3ccccc3)n2)cn1 (centres undefined) | 61* | . | . | . | .
C[C@@H]1CN([C@@H](C)CO)C(=O)c2cccc(NC(=O)c3cnccn3)c2O[C@@H]1CN(C)C | -8 | . | . | . | -1
COc1ccc(-c2csc(Nc3ccccc3)n2)cc1 | . | 65 | -5 | 16 | 0
CCN(c1ccccc1)S(=O)(=O)c1ccc2ccccc2c1 | -6 | -5 | 7 | 0 | 0
COc1ccc(-c2nc3ccccc3o2)cc1OC | 3 | 22 | 17 | -1 | 0
O=c1[nH]c2ccccc2nc1-c1ccc(Cl)cc1 | . | . | -6 | 51* | 0
O=c1c2ccccc2nc2sc(Nc3cccc(Cl)c3)nn12 | 46* | 37 | -3 | 22 | 0
COc1ccccc1OCCCC(=O)NCc1ccco1 | . | 0 | 59* | -1 | 0
COc1ccc2c3c([nH]c2c1)[C@@H](CO)N(C(=O)c1ccccn1)CC31CCN(C(=O)C2CCCC2)CC1 | . | . | . | . | 0
O=C(NC1CCCCC1)C(c1cccs1)N(C(=O)c1ccco1)c1ccc2c(c1)OCCO2 (centres undefined) | 78* | -1 | -18 | 0 | .
COc1ccc(C(=O)c2ccccc2O)c(O)c1 | 15 | 17 | -9 | -2 | 0
Cc1ccccc1-c1ccc2c(c1)O[C@H](CN(C)Cc1ccncc1)[C@H](C)CN([C@@H](C)CO)S2(=O)=O | -5 | . | . | . | -1
O=C(C1CCOCC1)N1CC(=O)N2[C@@H](CO)[C@@H](c3ccc(C#CC4CCCC4)cc3)[C@@H]2C1 | . | . | . | . | 0
O=C(CCCN1C(=O)S/C(=C\C=C\c2ccccc2)C1=O)Nc1ccc(C(=O)O)cc1 | -4 | 31 | 7 | 12 | 0
COc1ccccc1Nc1nc2ccccc2n1C | 65* | 92* | 7 | 14 | 0
Cc1ccc2nc(SCC(=O)N3CCCC3)nc(=O)n2c1 | -1 | 11 | -4 | 4 | 0
COc1cccc(C(=O)OCC(=O)Nc2sc3c(c2C(N)=O)CCC3)c1O | 7 | -18 | -8 | 3 | 0
C[C@@H]1CCCCO[C@@H](CN(C)C(=O)NC2CCCCC2)[C@@H](C)CN([C@@H](C)CO)C(=O)c2cc(NC(=O)CCC(F)(F)F)ccc2O1 | -2 | . | . | . | -1
CN(c1ccc(C(=O)COC(=O)C2CC2)cc1)S(C)(=O)=O | 3 | 83* | 2 | 14 | 0
C[C@H](CO)N1C[C@H](C)[C@H](CN(C)Cc2ccccc2)OCCCC[C@H](C)Oc2ccc(N(C)C)cc2C1=O | -1 | . | . | . | 0
Cc1cccc(N2CCN(c3cccc(C)c3)C2c2cccnc2)c1 | 12 | . | -4 | 37* | .
COc1cc(C(=O)NCC(=O)NCCN2C(=O)S/C(=C\c3ccccc3Cl)C2=O)cc(OC)c1OC | 9 | -1 | -2 | -1 | 1
C[C@@H]1CCCCO[C@H](CN(C)S(=O)(=O)c2cccs2)[C@H](C)CN([C@@H](C)CO)C(=O)c2cc(NC(=O)c3ccncc3)ccc2O1 | 5 | . | . | . | 0
Cc1ccc(OCc2cc(C(=O)N(C)Cc3cnn(C)c3)no2)cc1C | 46* | . | 5 | -1 | 0
COc1ccc(N/C=C2/Sc3ccccc3NC2=O)cc1 | 53* | 47 | -6 | -1 | 0
